# Assays:
# [1] = Cytotoxicity against human LO2 cells by MTT assay; format: cell-based; conditions: L02
# Procedure, shortened: (§1)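 Log-phase cells were diluted to 40,000–50,000 cells/mL in medium with 10% FBS, 2 mM glutamine and antibiotics (37 °C, 5% CO₂). They were seeded in 96-well plates and treated with a range of doses. MTT was added for 4 h, the formazan was dissolved in DMSO, and absorbance was read at 590 nm.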
# K562 = test: Cytotoxicity against human K562 cells by MTT assay; format: functional, cell-based; procedure, shortened: as §1
# A-375 = test: Cytotoxicity against human A375 cells by MTT assay; format: functional, cell-based; procedure, shortened: as §1
# HepG2 = test: Cytotoxicity against human HepG2 cells by MTT assay; format: functional, cell-based; procedure, shortened: as §1
# SK-HEP1 = test: Cytotoxicity against human SKHEP1 cells by MTT assay; format: functional, cell-based
# MCF7 = test: Cytotoxicity against human MCF7 cells by MTT assay; format: functional, cell-based
# Bel-7402 = test: Cytotoxicity against human Bel7402 cells by MTT assay; format: functional, cell-based
# [2] = Cytotoxicity against human SPC-A1 cells by MTT assay; format: functional, cell-based; conditions: SPCA1
# PC-3 = test: Cytotoxicity against human PC3 cells by MTT assay; format: functional, cell-based
# SK-OV-3 = test: Cytotoxicity against human SKOV3 cells by MTT assay; format: functional, cell-based
# [3] = Cytotoxicity against mouse C26 cells by MTT assay; format: functional, cell-based
# DU-145 = test: Cytotoxicity against human DU145 cells by MTT assay; format: functional, cell-based
# [4] = Cytotoxicity against human H460 cells by MTT assay; format: functional, cell-based; conditions: NCI-H460
# HT-29 = test: Cytotoxicity against human HT-29 cells by MTT assay; format: functional, cell-based
# [5] = Cytotoxicity against human ES2 cells by MTT assay; format: functional, cell-based; conditions: ES-2
# [6] = Cytotoxicity against human MCF7/ADR cells by MTT assay; format: functional, cell-based; conditions: NCI/ADR-RES
# HCT-8 = test: Cytotoxicity against taxol-resistant human HCT8 cells by MTT assay; format: functional, cell-based
# NCI-H358 = test: Cytotoxicity against human NCI-H358 cells by MTT assay; format: functional, cell-based
# A2780 = test: Cytotoxicity against taxol-resistant human A2780 cells by MTT assay; format: functional, cell-based
# [7] = Cytotoxicity against human A2780S cells by MTT assay; format: functional, cell-based; conditions: A2780
# HCT-15 = test: Cytotoxicity against human HCT15 cells by MTT assay; format: functional, cell-based
SMILES,IC50 [1] [nM],IC50 (K562) [nM],IC50 (A-375) [nM],IC50 (HepG2) [nM],other results
COc1ccc(/C=C/C(=O)c2ccc(OC)c3c2OC(C)(C)C=C3)cc1OC(=O)CCl,> 10000,400,450,120,–
C=CCOc1cc(/C=C/C(=O)c2ccc(OC)c3c2OC(C)(C)C=C3)ccc1OC,> 20000,> 10000,> 10000,> 10000,–
COc1ccc(/C=C/C(=O)c2ccc(OC)c3c2OC(C)(C)C=C3)cc1OC(=O)C1CC1,> 10000,410,380,220,–
COc1ccc(/C=C/C(=O)c2ccc(OC)c3c2OC(C)(C)C=C3)cc1OC(=O)CCCc1ccc(N(CCCl)CCCl)cc1,> 10000,470,9200,700,–
COc1ccc(/C=C/C(=O)Oc2cc(/C=C/C(=O)c3ccc(OC)c4c3OC(C)(C)C=C4)ccc2OC)cc1,18000,380,2630,430,–
COc1ccc(/C=C/C(=O)c2ccc(OC)c3c2OC(C)(C)C=C3)cc1OC(=O)c1ccc(Br)cc1,8400,1110,420,680,–
COc1cccc(C(=O)Oc2cc(/C=C/C(=O)c3ccc(OC)c4c3OC(C)(C)C=C4)ccc2OC)c1,> 10000,790,800,870,–
COc1ccc(/C=C/C(=O)c2ccc(OC)c3c2OC(C)(C)C=C3)cc1OCCN1CCCCC1,9150,2080,3000,4400,–
COc1cc2c(c(OC)c1OC)-c1ccc(OC)c(=O)cc1[C@@H](NC(C)=O)CC2 [COLCHICINE],–,–,–,–,IC50 (SK-HEP1): 170 nM; IC50 (MCF7): 290 nM; IC50 (Bel-7402): 1310 nM; IC50 [2]: 80000 nM; IC50 (PC-3): 40 nM; IC50 (SK-OV-3): 120 nM; IC50 [3]: 1720 nM; IC50 (DU-145): 300 nM; IC50 [4]: 27000 nM; IC50 (HT-29): 20 nM; IC50 [5]: 90 nM; IC50 [6]: 3120 nM; IC50 (HCT-8): 11800 nM; IC50 (NCI-H358): 20 nM; IC50 (A2780): > 20000 nM; IC50 [7]: 20 nM; IC50 (HCT-15): 80 nM
C#CCOc1cc(/C=C/C(=O)c2ccc(OC)c3c2OC(C)(C)C=C3)ccc1OC,> 10000,> 10000,> 10000,> 10000,–
COc1ccc(/C=C/C(=O)c2ccc(OC)c3c2OC(C)(C)C=C3)cc1OC(=O)Cc1ccc(Cl)c(Cl)c1,> 10000,430,700,600,–
COc1ccc(/C=C/C(=O)c2ccc(OC)c3c2OC(C)(C)C=C3)cc1OC(=O)c1ccco1,> 10000,450,680,370,–
COc1ccc(/C=C/C(=O)c2ccc(OC)c3c2OC(C)(C)C=C3)cc1OC(=O)Cc1cccc(C(F)(F)F)c1,> 10000,290,480,570,–

# — ChEMBL document CHEMBL2331170, “Synthesis and biological evaluation of novel pyranochalcone derivatives as a new class of microtubule stabilizing agents” (Eur J Med Chem, 2013)
